Calls of active or inactive are those of the source. The calls are words filed in the database; no cut-off is given here.
Experiments:
Sus scrofa = organism: Sus scrofa; test: Inhibition of pig pancreas sPLA2 at 10 uM
Outline: (§1)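 Purified enzyme (Naja naja venom, porcine pancreatic, or human recombinant synovial) in 100 mM Tris-HCl, 1 mM CaCl2, pH 7.5, preincubated 5 min at 37 °C with compound or vehicle. Then incubated 15 min with autoclaved E. coli CECT 101 membranes labelled with [3H]oleic acid. Stopped with ice-cold BSA (0.07% w/v final). Supernatant radioactivity counted after centrifugation. Mean ± SEM, n = 6.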

[1] = Inhibition of bee venom sPLA2; set-up: species or system Apis mellifera
Outline: (§2)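 Radiometric sPLA2 assay on E. coli CECT 101 membranes labelled by growth for 6–8 h at 37 °C with [3H]oleic acid, then autoclaved. Bee venom or human recombinant synovial enzyme in 100 mM Tris-HCl, 1 mM CaCl2, pH 7.5. Enzyme preincubated 5 min at 37 °C with compound or vehicle, then 15 min with membranes. Stopped with ice-cold BSA and centrifuged. Supernatant radioactivity counted by scintillation. IC50 from at least four concentrations (n = 6). Mean ± SEM.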

Rattus norvegicus = organism: Rattus norvegicus; test: Inhibition of rat air pouch sPLA2 at 10 uM
Outline: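 sPLA2 source was exudate supernatant from zymosan-injected rat air pouch. Preincubated 5 min at 37 °C with compound or vehicle, then 15 min with autoclaved [3H]oleate-labelled E. coli CECT 101 membranes. Stopped with ice-cold BSA (0.07% w/v final). Released radioactivity in the supernatant counted by scintillation. Mean ± SEM, n = 6.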

[2] = Inhibition of human synovial sPLA2; outline: as §2
Homo sapiens = organism: Homo sapiens; test: Inhibition of human synovial sPLA2 at 10 uM; outline: as §1
Apis mellifera = test: Inhibition of bee venom sPLA2 at 10 uM; outline: as §2
[3] = Cytotoxicity against human neutrophils up to 10 uM by MTT assay; format: cell-based; conditions: neutrophil
Outline: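 Viability of human neutrophils assessed by mitochondrial reduction of MTT to formazan.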

Naja naja = test: Inhibition of Naja naja sPLA2 at 10 uM; outline: as §1
RAW264.7 = test: Inhibition of cPLA2 in mouse RAW264.7 cells; format: cell-based
Outline: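 Enzyme was the cytosolic fraction of murine RAW 264.7 cells. Substrate was 1-palmitoyl-2-[14C]arachidonyl-phosphatidylcholine. Compound in methanol (<1% final) added before the enzyme, then 60 min at 37 °C. Stopped with isopropanol-heptane-0.5 M H2SO4 (10:5:1). Released arachidonate in the heptane phase was cleaned on silica gel and counted.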

SMILES | inhibition (Sus scrofa) [%] | IC50 [1] [µM] | inhibition (Rattus norvegicus) [%] | IC50 [2] [µM] | inhibition (Homo sapiens) [%] | inhibition (Apis mellifera) [%] | Activity [3] | inhibition (Naja naja) [%] | Activity (RAW264.7)
CC1=C(CC/C(C)=C/CCC2=CC[C@H](C3=CC(=O)OC3O)O[C@@H]2O)C(C)(C)CCC1 (some centres not stated) [MANOLIDE] | 32.3 | 7.5 | 38.4 | 3.9 | 93.2 | 62.5 | – | – | –
C[C@]1(CO)CCC[C@]2(C)[C@H]3CC[C@@H]4C=C(CC(=O)O)C(=O)C[C@H]4[C@]3(C)CC[C@H]12 [PETROSASPONGIOLIDE K] | 14.3 | – | 18.8 | – | 34.4 | 37.1 | Not Active | 1.3 | –
C[C@]1(CO)CCC[C@]2(C)[C@H]3CC[C@@H]4C(O)O[C@@H](C5=CC(=O)OC5O)C[C@H]4[C@]3(C)CC[C@H]12 (some centres not stated) [PETROSASPONGIOLIDE P] | 19.5 | – | 25.6 | 5.8 | 87.2 | 5.4 | Not Active | 8.7 | –
CC1(C)CCC[C@@]2(C)C1CC[C@@]1(C)c3cc[n+](CC(=O)O)cc3CCC21.[Cl-] (some centres not stated) [SPONGIDINE A] | 18 | – | 17.1 | – | 40.1 | 33.1 | Not Active | 0.5 | inactive
CC(=O)OC[C@@]1(C)CCC[C@@]2(C)C1CC[C@@]1(C)c3cc[n+](CC(=O)O)cc3CCC21 (some centres not stated) [SPONGIDINE B] | 14.2 | – | 17.9 | – | 34.6 | 32.2 | Not Active | 0.4 | inactive
CC1(C)CCC[C@@]2(C)C1CC[C@@]1(C)c3cc(CCC(=O)O)[n+](CC(=O)O)cc3CCC21.[Cl-] (some centres not stated) [SPONGIDINE C] | 9.1 | – | 30.9 | – | 40.4 | 36.2 | Not Active | 3.1 | inactive
CC1(C)CCC[C@@]2(C)C1CC[C@@]1(C)c3cc[n+](CCS(=O)(=O)O)cc3CCC21 (some centres not stated) [SPONGIDINE D] | 7.6 | – | 19.6 | – | 48.2 | 37.6 | Not Active | 0 | inactive
